What was measured:
[1] = test system: KB; assay: Cytotoxicity against human KB cells assessed as growth inhibition at 1 uM after 72 hrs by MTS assay; assay type: functional
How it was run: (§1)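 KB cells plated at 650 cells/well, treated 24 h later with compounds in DMSO at 10^-5 or 10^-6 M, in triplicate. Controls got DMSO at 1% final volume; taxotere 2.5×10^-10 M served as reference. After 72 h exposure, MTS reagent added for 3 h at 37 °C and absorbance read at 490 nm. Results given as percent inhibition of proliferation relative to control OD.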

[2] = test system: KB; assay: Cytotoxicity against human KB cells assessed as growth inhibition after 72 hrs by MTS assay; assay type: functional, cell-based
How it was run: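 KB cells seeded at 650 cells/well and dosed 24 h later with DMSO solutions (1% final DMSO, also given to controls) over a range starting at 0.5 nM. After 72 h exposure, MTS added for 3 h at 37 °C and A490 read. Proliferation inhibition taken versus control OD. IC50 (50% inhibition) determined in separate duplicate for compounds giving over 80% inhibition at 10^-6 M.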

[3] = test system: KB; assay: Cytotoxicity against human KB cells assessed as growth inhibition at 10 uM after 72 hrs by MTS assay; assay type: functional; how it was run: as §1
[4] = Inhibition of tubulin

| Structure (SMILES) | inhibition at 1 µM [1] [%] | IC50 [2] [nM] | inhibition at 10 µM [3] [%] | IC50 [4] [nM] |
| --- | --- | --- | --- | --- |
| COc1ccc(/C(C)=C2/CC(=O)c3cccn32)cc1O | 91 | 70 | 95 | – |
| COc1ccc(/C(C)=C2/CC(=O)c3cccn32)cc1 | 1 | – | 78 | – |
| C/C(=C1\CC(=O)c2cccn21)c1ccc(Cl)cc1 | 0 | – | 0 | – |
| CC(C)C1CC(=O)c2cccn21 (configuration not stated) | 0 | – | 0 | – |
| COc1ccc(-c2csc3c2-n2cccc2C3=O)cc1O | 86 | 5.7 | 86 | 2900 |
| COc1ccc(-c2csc3c2-n2cccc2C3=O)cc1 | 92 | 50 | 84 | – |
| CC(=O)O[C@@]12CO[C@@H]1C[C@H](O)[C@@]1(C)C(=O)[C@H](O)C3=C(C)[C@@H](OC(=O)[C@H](O)[C@@H](NC(=O)OC(C)(C)C)c4ccccc4)C[C@@](O)([C@@H](OC(=O)c4ccccc4)[C@H]21)C3(C)C [DOCETAXEL] | – | 0.4 | – | – |
